Experimental data taken from ChEMBL document CHEMBL2429727, “Syntheses, biological evaluation and SAR of ingenol mebutate analogues for treatment of actinic keratosis and non-melanoma skin cancer” (Bioorg Med Chem Lett, 2013).
The source made the active and inactive calls. No cut-off for these calls is given here.

Assays:
[1] = Chemical stability of the compound in aqueous buffer assessed as drug recovery after 16 hrs at pH 7.4 by HPLC analysis; assay type: physicochemical; conditions: read-out: Drug recovery
Outline: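 DMSO stock diluted with pre-heated (37 °C) aqueous buffer pH 7.4 to at most 30% v/v organic content, then shaken. Held in the HPLC autosampler at 37 °C, first injected within 5 min, then injected repeatedly over 16 h. Recovery taken from the fall in compound peak area, UV detection normally at 270 nm.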

[2] = system: Keratinocyte; experiment: Induction of IL-8 release in human primary epidermal keratinocytes after 6 hrs by HTRF assay; assay type: functional, cell-based
[3] = Dissociation constant, pKa of the compound; assay type: physicochemical
[4] = system: Keratinocyte; experiment: Induction of TNFalpha release in human primary epidermal keratinocytes after 6 hrs relative to ingenol mebutate; assay type: functional
Outline: (§1)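 Human adult log-phase primary epidermal keratinocytes subcultured at 10,000 cells/well. Incubated with titrated compound for 6 h at 37 °C in humidified 95% air/5% CO2. Secreted cytokines quantified on 4-spot cytokine plates. EC50 is the concentration giving 50% of the maximum effect of the ingenol mebutate reference. Emax is maximal response relative to that reference.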

[5] = system: Keratinocyte; experiment: Induction of IL-8 release in human primary epidermal keratinocytes after 6 hrs by HTRF assay relative to ingenol mebutate; assay type: functional
[6] = Induction of necrosis in human HeLa cells after 30 mins by resazurin assay; assay type: cell-based; conditions: read-out: LC50
Outline: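 HeLa cells exposed to increasing ester concentrations up to 400 µM for 30 min at 37 °C. Remaining metabolic activity then read with a resazurin-based dye. LC50 is the concentration causing 50% loss of metabolic activity.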

[7] = Induction of oxidative burst in polymorphonuclear leukocytes (unknown origin) isolated from buffy coat at 10 uM after 40 mins by fluorescence assay relative to ingenol mebutate; assay type: functional
Outline: (§2)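 PMN isolated and purified from fresh buffy coats, then incubated 40 min at ambient temperature with titrated compound (top concentration 10 µM) premixed with hydroethidine. Respiratory burst read as fluorescence in relative light units, emission 579 nm, excitation 485 nm. EC50 and Emax are expressed relative to the maximum effect of the ingenol mebutate reference.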

[8] = Induction of oxidative burst in polymorphonuclear leukocytes (unknown origin) isolated from buffy coat after 40 mins by fluorescence assay; assay type: functional, cell-based; outline: as §2
[9] = target: Protein kinase C delta type (Homo sapiens, UniProt Q05655); experiment: Activation of PKCdelta (unknown origin) using phosphatidylserine […]; conditions: read-out: EC50
Outline: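 PKCdelta assayed in vitro by phosphorylation of a PKC peptide substrate, with 0.05 mg/mL phosphatidylserine and no diacylglycerol so stimulation could be seen. Compounds serially diluted at semilogarithmic intervals, twelve points from 10 µM. Reaction started by adding ATP.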

[10] = system: Keratinocyte; experiment: Induction of TNFalpha release in human primary epidermal keratinocytes after 6 hrs; assay type: functional, cell-based; outline: as §1
[11] = system: Keratinocyte; experiment: Induction of IL-8 release in human primary epidermal keratinocytes after 6 hrs by HTRF assay in presence of PKC inhibitor bisindolylmaleimide 1; assay type: functional, cell-based
[12] = system: Keratinocyte; experiment: Induction of TNFalpha release in human primary epidermal keratinocytes after 6 hrs in presence of PKC inhibitor bisindolylmaleimide 1; assay type: functional, cell-based
[13] = Induction of oxidative burst in polymorphonuclear leukocytes (unknown origin) isolated from buffy coat at 10 uM after 40 mins by fluorescence assay in presence of PKC inhibitor bisindolylmaleimide 1; assay type: functional, cell-based

Chain of Protein kinase C delta type (Q05655 whole entry): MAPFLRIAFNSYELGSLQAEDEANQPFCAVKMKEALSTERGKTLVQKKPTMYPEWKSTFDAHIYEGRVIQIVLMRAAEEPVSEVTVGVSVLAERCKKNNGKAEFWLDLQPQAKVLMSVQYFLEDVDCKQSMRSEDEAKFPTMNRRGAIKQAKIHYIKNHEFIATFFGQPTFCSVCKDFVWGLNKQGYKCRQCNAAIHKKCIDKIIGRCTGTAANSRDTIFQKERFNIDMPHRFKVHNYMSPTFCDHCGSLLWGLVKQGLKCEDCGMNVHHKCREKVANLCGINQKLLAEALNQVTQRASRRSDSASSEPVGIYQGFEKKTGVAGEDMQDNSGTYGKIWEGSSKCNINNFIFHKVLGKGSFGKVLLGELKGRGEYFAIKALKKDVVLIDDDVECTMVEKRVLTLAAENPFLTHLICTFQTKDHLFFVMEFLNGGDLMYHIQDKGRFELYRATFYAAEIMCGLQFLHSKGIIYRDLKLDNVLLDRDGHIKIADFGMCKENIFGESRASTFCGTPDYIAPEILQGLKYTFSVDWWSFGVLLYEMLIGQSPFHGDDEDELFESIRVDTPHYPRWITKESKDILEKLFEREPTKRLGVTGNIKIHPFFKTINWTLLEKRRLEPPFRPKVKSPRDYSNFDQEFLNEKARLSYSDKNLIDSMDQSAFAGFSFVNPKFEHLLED

C/C=C(\C)C(=O)O[C@H]1C(C)=C[C@]23C(=O)[C@@H](C=C(CO)[C@@H](O)[C@]12O)[C@H]1[C@@H](C[C@H]3C)C1(C)C
remaining at 16 h [1]: 45% | EC50 [2]: 112 nM | pKa [3]: 5.02 | Emax [4]: 81% | Emax [5]: 75% | CC50 at 0.5 h [6]: 237000 nM | Emax at 10 µM [7]: 92% | EC50 [8]: 7.5 nM

C/C=C(/C)C(=O)O[C@H]1C(C)=C[C@]23C(=O)[C@@H](C=C(CO)[C@@H](O)[C@]12O)[C@H]1[C@@H](C[C@H]3C)C1(C)C [INGENOL MEBUTATE]
remaining at 16 h [1]: 60% | EC50 [2]: 10.3 nM | EC50 [9]: 4.1 nM | EC50 [10]: 11.2 nM | Activity [11]: inactive | Activity [12]: inactive | Activity [13]: inactive | CC50 at 0.5 h [6]: 230000 nM | EC50 [8]: 8.7 nM

CCC(CC)C(=O)O[C@H]1C(C)=C[C@]23C(=O)[C@@H](C=C(CO)[C@@H](O)[C@]12O)[C@H]1[C@@H](C[C@H]3C)C1(C)C
remaining at 16 h [1]: 60% | EC50 [2]: 43 nM | EC50 [9]: 4.5 nM | Emax [4]: 62% | EC50 [10]: 27 nM | Emax [5]: 59% | CC50 at 0.5 h [6]: 86000 nM | Emax at 10 µM [7]: 109% | EC50 [8]: 6.3 nM

CC1=C[C@]23C(=O)[C@@H](C=C(CO)[C@@H](O)[C@]2(O)[C@H]1OC(=O)C1(C)CCCCC1)[C@H]1[C@@H](C[C@H]3C)C1(C)C
remaining at 16 h [1]: 70% | EC50 [2]: 22 nM | EC50 [9]: 2.9 nM | Emax [4]: 62% | EC50 [10]: 13 nM | Emax [5]: 52% | CC50 at 0.5 h [6]: 61000 nM | Emax at 10 µM [7]: 127% | EC50 [8]: 7.6 nM

C/C=C(/C(=O)O[C@H]1C(C)=C[C@]23C(=O)[C@@H](C=C(CO)[C@@H](O)[C@]12O)[C@H]1[C@@H](C[C@H]3C)C1(C)C)c1ccccc1
remaining at 16 h [1]: 72% | EC50 [2]: 3.8 nM | EC50 [9]: 5.2 nM | Emax [4]: 110% | EC50 [10]: 4.9 nM | Emax [5]: 97% | CC50 at 0.5 h [6]: 103000 nM | Emax at 10 µM [7]: 126% | EC50 [8]: 7.4 nM

C/C=C(/C)C(=O)O
pKa [3]: 4.3

CCCCCCCCCCCCCCCC(=O)O[C@H]1C(C)=C[C@]23C(=O)[C@@H](C=C(CO)[C@@H](O)[C@]12O)[C@H]1[C@@H](C[C@H]3C)C1(C)C
EC50 [2]: 7.3 nM | EC50 [9]: 4.7 nM | Emax [4]: 115% | EC50 [10]: 8.4 nM | Emax [5]: 109% | CC50 at 0.5 h [6]: 400000 nM | Emax at 10 µM [7]: 106% | EC50 [8]: 28 nM

CC1=C[C@]23C(=O)[C@@H](C=C(CO)[C@@H](O)[C@]2(O)[C@H]1OC(=O)C(C)=C(C)C)[C@H]1[C@@H](C[C@H]3C)C1(C)C
remaining at 16 h [1]: 75% | EC50 [2]: 8.6 nM | EC50 [9]: 5.3 nM | Emax [4]: 97% | EC50 [10]: 8 nM | Emax [5]: 102% | CC50 at 0.5 h [6]: 174000 nM | Emax at 10 µM [7]: 106% | EC50 [8]: 5.9 nM

CO/N=C(\C(=O)O[C@H]1C(C)=C[C@]23C(=O)[C@@H](C=C(CO)[C@@H](O)[C@]12O)[C@H]1[C@@H](C[C@H]3C)C1(C)C)c1ccccc1
remaining at 16 h [1]: 68% | EC50 [2]: 147 nM | EC50 [9]: 10.6 nM | Emax [4]: 52% | EC50 [10]: 1600 nM | Emax [5]: 54% | CC50 at 0.5 h [6]: 92000 nM | Emax at 10 µM [7]: 120% | EC50 [8]: 49 nM
